Consider 37 sequences from the array DNA melting data of Ke et al. (doi:10.1101/2024.01.08.574731).

A short description of series [1]: folding enthalpy; higher = less favourable; fluorescence melt of hairpins on a sequencing array, two-state fit. The following applies: sodium 0.088 M. The essentials:
(§1)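 Bootstrapped two-state fits yielded melting temperature and folding enthalpy for library hairpins. Cy3 fluorescence, with annealed Cy3 and quencher oligos, was imaged on a sequenced MiSeq flow cell in 50 mM Na-HEPES pH 8.0, 25 mM NaCl in 2.5 °C steps up to 60 °C, and normalised to pre-quench Cy3 and to control constructs. Four replicates were combined by inverse variance, and fitted temperatures were raised by 9.35 °C to match UV melts.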

Series [2] is described as follows: melting temperature; fluorescence melt of hairpins on a sequencing array, two-state fit, raised by 9.35 °C to match UV melts. The following applies: sodium 0.088 M. The essentials:
as §1

As for GATTGCGAAAGCATGATC ((((((....)))..))), in series [1], the folding enthalpy was -48.5 kJ/mol. The Tm in series [2] is 36.3 °C.

As for GATTGGCCGAAAGGCATC (((..(((....)))))), in series [1], the folding enthalpy is -39.9 kJ/mol. For the same sequence, the Tm in series [2] is 28.5 °C.

Turning to GATTGGCGAAAGCCGATC (((.(((....))).))), in series [1], the folding enthalpy was -108 kJ/mol. Moreover, the Tm in series [2] is 56.8 °C.

As to GATTGGGGAAACCCGATC (((.(((....))).))), in series [1], the folding enthalpy is -146 kJ/mol. For the same sequence, the Tm in series [2] stood at 48.8 °C.

Consider GATTGGGGAAACCTAATC ((((.((....)).)))), for which the folding enthalpy in series [1] is -123 kJ/mol. The Tm in series [2] worked out at 37.5 °C.

Take GATTGTACGAAAGTAATC (((..(((....)))))): in series [1], the folding enthalpy is -78.4 kJ/mol. Also, the Tm in series [2] was 28.1 °C.

Consider GATTGTGCGAAAGCAATC (((..(((....)))))), for which the folding enthalpy in series [1] is -53.6 kJ/mol. Besides, the Tm in series [2] was 34 °C.

GATTGTGGAAACACAGTC ((.((((....)))).)): the folding enthalpy in series [1] is -111 kJ/mol. Moreover, the Tm in series [2] was 42.6 °C.

As for GATTTAGGAAACTAGATC (((.(((....))).))), the folding enthalpy in series [1] is -115 kJ/mol. The Tm in series [2] was determined as 28.3 °C.

For the sequence GATTTCCGAAAGGAATC (((.(((....)))))), the folding enthalpy in series [1] was -68.8 kJ/mol. The Tm in series [2] was 42.9 °C.

As for GATTTCCGAAAGGATATC (((.(((....))).))), in series [1], the folding enthalpy was -103 kJ/mol. Also, the Tm in series [2] stood at 42 °C.

GATTTCGGAAACGAAATC (((((((....))))))): the folding enthalpy in series [1] was -172 kJ/mol. The Tm in series [2] was determined as 58.1 °C.

For the sequence GATTTGCCGAAAGGCATC (((..(((....)))))), the folding enthalpy in series [1] is -24.3 kJ/mol. The Tm in series [2] worked out at 21.9 °C.

In the case of GATTTGCGAAAGCACATC (((.(((....))).))), the folding enthalpy in series [1] is -83.2 kJ/mol. Further, in series [2], the Tm came to 43.9 °C.

Regarding GATTTGGGAAACCAAACC (.(((((....))))).), in series [1], the folding enthalpy was -81.1 kJ/mol. Further, the Tm in series [2] amounted to 34 °C.

For the sequence GATTTGGGAAACCGAATC ((((.((....)).)))), the folding enthalpy in series [1] is -130 kJ/mol. Also, the Tm in series [2] amounted to 44.5 °C.

Take GATTTTGAAAAAAATC ((((((....)))))): the folding enthalpy in series [1] was -99.2 kJ/mol. In addition, in series [2], the Tm worked out at 40.7 °C.

With GATTTTGGAAACAAGATC (((.(((....))).))), the folding enthalpy in series [1] was -93.6 kJ/mol. In addition, the Tm in series [2] was 33.6 °C.

On to GCAAAAACGAAAGTTTGC (((..(((....)))))), for which the folding enthalpy in series [1] is -109 kJ/mol. Besides, the Tm in series [2] amounted to 43.2 °C.

As for GCAAAACGAAAGTTTGC (((.(((....)))))), the folding enthalpy in series [1] was -128 kJ/mol. The Tm in series [2] was determined as 50.8 °C.

Turning to GCAAAAGCGAAAGCTTGC (((..(((....)))))), the folding enthalpy in series [1] is -76.6 kJ/mol. In series [2], the Tm amounted to 51.4 °C.

On to GCAAAAGGAAACCTTTGC (((((.(....).))))), for which the folding enthalpy in series [1] was -127 kJ/mol. Further, the Tm in series [2] was 39.6 °C.

In the case of GCAAAAGGAAACTCTTGC ((((.((....)).)))), the folding enthalpy in series [1] is -45.4 kJ/mol. The Tm in series [2] is 27.4 °C.

With GCAAAAGGAAACTTTCGC ((.((((....)))).)), the folding enthalpy in series [1] was -85.6 kJ/mol. Further, the Tm in series [2] was 31.8 °C.

As to GCAAAAGGAAACTTTTGC (((((((....))))))), in series [1], the folding enthalpy is -188 kJ/mol. In addition, the Tm in series [2] came to 56.5 °C.

GCAAACGAAAGTTACTGC ((((((....)))..))): the folding enthalpy in series [1] was -55.9 kJ/mol. Moreover, the Tm in series [2] was determined as 27.3 °C.

Take GCAAACGAAAGTTATTGC ((((((....)))..))): the folding enthalpy in series [1] was -77.5 kJ/mol. In addition, in series [2], the Tm came to 31.7 °C.

Take GCAAAGAAATTTGC (((((....))))): the folding enthalpy in series [1] is -81.2 kJ/mol. In addition, in series [2], the Tm amounted to 38.9 °C.

As for GCAAAGACGAAAGTCTGC (((..(((....)))))), the folding enthalpy in series [1] is -65.8 kJ/mol. The Tm in series [2] came out at 50.2 °C.

Take GCAAAGCGAAAGCATAGC ((.(.((....)).).)): in series [1], the folding enthalpy was -39.4 kJ/mol. In addition, in series [2], the Tm stood at 33.4 °C.

Turning to GCAAAGCGAAAGCATCGC ((.(.((....)).).)), the folding enthalpy in series [1] was -45.3 kJ/mol. In series [2], the Tm turned out to be 35.4 °C.

For the sequence GCAAAGCGAAAGCTCCGC ((..(((....)))..)), the folding enthalpy in series [1] is -47.6 kJ/mol. Besides, the Tm in series [2] is 29 °C.

Take GCAAAGCGAAAGCTCTGC (((.(((....))).))): in series [1], the folding enthalpy is -130 kJ/mol. Moreover, the Tm in series [2] was found to be 47 °C.

For GCAAAGCGAAAGCTGTGC (((.(((....))).))), the folding enthalpy in series [1] was -174 kJ/mol. The Tm in series [2] was 54.4 °C.

In the case of GCAAAGCGAAAGCTTGGC ((.((((....)))).)), the folding enthalpy in series [1] is -162 kJ/mol. Also, the Tm in series [2] worked out at 62.9 °C.

On to GCAAAGGCGAAAGCCTGC (((..(((....)))))), for which the folding enthalpy in series [1] is -62.2 kJ/mol. Besides, in series [2], the Tm came to 54.6 °C.

Regarding GCAAAGGGAAACTTTTGC (((((.(....).))))), the folding enthalpy in series [1] is -112 kJ/mol. Besides, the Tm in series [2] amounted to 41 °C.
